Active and inactive are the calls of the source. The rule behind the calls is not given here.
Columns and labels:
[1] = Induction of H+/Na+ exchange activity in pyranine-encapsulated large unilamellar vesicle of egg yolk phosphatidylcholine/cholesterol at 10 uM administered 60 secs measured for 10 mins by spectrofluorometric analysis; format: physicochemical; conditions: 125 nM, in the assay text read “at 125 nM” for “at 10 uM”
In short: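 Liposomes of EYPC/cholesterol 2:1 carrying encapsulated pyranine, prepared in HEPES buffer with 200 mM NaCl. pH gradient: 6.5 inside, 7.5 outside. Peptides added at 60 s. H+/Na+ exchange followed as pH-dependent pyranine fluorescence increase, normalized to maximal exchange induced by Triton X-100.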

P388 [2] = experiment: Induction of H+/Na+ exchange activity in BCECF-loaded mouse P388 cells assessed as change in intracellular pH at 125 nM measured for 1.5 hrs by spectrofluorometric analysis; format: functional, cell-based
In short: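 P388 mouse leukemia cells loaded with BCECF-AM, which intracellular esterases hydrolyse to trapped BCECF. Cells were suspended in pH 7.8 MOPS buffer with 130 mM NaCl to impose a Na+ gradient. Peptides added at 0 s at 125 nM; exposure 1.5 h. Fluorescence was converted to intracellular pH using a nigericin calibration curve.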

P388 [3] = experiment: Cytotoxicity against mouse P388 cells assessed as cell viability after 92 hrs by XTT assay; format: functional, cell-based; conditions: P388, 92 h

Activity [1] | SMILES | Activity (P388 [2]) | IC50 (P388 [3])
Not Active | CC[C@H](C)[C@H](NC(=O)[C@@H](CC(=O)NC)NC(=O)CNC(=O)[C@H](NC(=O)[C@@H](NC(=O)[C@@H](CC(=O)NC)NC(=O)[C@@H](NC(=O)[C@@H](CC(=O)NC)NC(=O)CNC(=O)CNC(=O)[C@H](C)NC(=O)[C@H](NC(=O)[C@H](CCC(=O)NC)NC(=O)[C@@H](CC(=O)NC)NC(=O)[C@@H](NC(=O)CNC(=O)[C@H](C)NC(=O)CNC(=O)[C@@H](NC(=O)[C@@H](CC(=O)NC)NC(=O)[C@H](C)NC(=O)[C@H](NC(=O)[C@H](C)N)C(C)(C)C)C(C)(C)O)C(C)(C)C)C(C)(C)O)[C@@H](C)CC)C(C)(C)C)C(C)(C)O)C(=O)N[C@H](CC(=O)NC)C(=O)N[C@H](C(=O)N[C@H](CC(=O)NC)C(=O)N[C@@H](C)C(=O)N[C@H](CC(=O)NC)C(=O)N[C@H](C(=O)N[C@H](CO)C(=O)N[C@H](C(=O)N[C@H](CC(N)=O)C(=O)N[C@@H](Cc1cn(CCNS(=O)(=O)c2cccc3c(N(C)C)cccc23)nn1)C(=O)N[C@H](CC(N)=O)C(=O)N[C@@H](CCC(N)=O)C(=O)N[C@@H](C(=O)N[C@H](C(=O)O)[C@@H](C)O)[C@H](C)O)C(C)C)C(C)C)C(C)C | inactive | 3.7 nM
 | CC[C@H](C)[C@H](NC(=O)[C@@H](CC(=O)NC)NC(=O)CNC(=O)[C@H](NC(=O)[C@@H](NC(=O)[C@@H](CC(=O)NC)NC(=O)[C@@H](NC(=O)[C@@H](CC(=O)NC)NC(=O)CNC(=O)CNC(=O)[C@H](C)NC(=O)[C@H](NC(=O)[C@H](CCC(=O)NC)NC(=O)[C@@H](CC(=O)NC)NC(=O)[C@@H](NC(=O)CNC(=O)[C@H](C)NC(=O)CN)C(C)(C)C)C(C)(C)O)[C@@H](C)CC)C(C)(C)C)C(C)(C)O)C(=O)N[C@H](CC(=O)NC)C(=O)N[C@H](C(=O)N[C@H](CC(=O)NC)C(=O)N[C@@H](C)C(=O)N[C@H](CC(=O)NC)C(=O)N[C@H](C(=O)N[C@H](CO)C(=O)N[C@H](C(=O)N[C@H](CC(N)=O)C(=O)N[C@@H](Cc1cn(CCNS(=O)(=O)c2cccc3c(N(C)C)cccc23)nn1)C(=O)N[C@H](CC(N)=O)C(=O)N[C@@H](CCC(N)=O)C(=O)N[C@@H](C(=O)N[C@H](C(=O)O)[C@@H](C)O)[C@H](C)O)C(C)C)C(C)C)C(C)C |  | > 450 nM
 | CC[C@H](C)[C@H](NC(=O)[C@@H](CC(=O)NC)NC(=O)CNC(=O)[C@H](NC(=O)[C@@H](NC(=O)[C@@H](CC(=O)NC)NC(=O)[C@@H](NC(=O)[C@@H](CC(=O)NC)NC(=O)CNC(=O)CNC(=O)[C@H](C)NC(=O)[C@H](NC(=O)[C@@H](N)CCC(=O)NC)C(C)(C)O)[C@@H](C)CC)C(C)(C)C)C(C)(C)O)C(=O)N[C@H](CC(=O)NC)C(=O)N[C@H](C(=O)N[C@H](CC(=O)NC)C(=O)N[C@@H](C)C(=O)N[C@H](CC(=O)NC)C(=O)N[C@H](C(=O)N[C@H](CO)C(=O)N[C@H](C(=O)N[C@H](CC(N)=O)C(=O)N[C@@H](Cc1cn(CCNS(=O)(=O)c2cccc3c(N(C)C)cccc23)nn1)C(=O)N[C@H](CC(N)=O)C(=O)N[C@@H](CCC(N)=O)C(=O)N[C@@H](C(=O)N[C@H](C(=O)O)[C@@H](C)O)[C@H](C)O)C(C)C)C(C)C)C(C)C |  | > 420 nM

— ChEMBL document CHEMBL2321750, “Structural permutation of potent cytotoxin, polytheonamide B: discovery of cytotoxic Peptide with altered activity” (ACS Med Chem Lett, 2013)
